Source: PubChem BioAssay
Compounds with a hit are over-represented: about 2.2% of the library has one in this group of screens.
FN deposit inh: fibronectin deposition inhibition; AH1F fibroblasts, Alexa488-fibronectin deposition fluorescence, overnight; inhibition, % at 12.6 µM; 0.086% of 350,000 active;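 active = mean inhibition across replicates of 30% or more, regardless of how many single replicates reach that level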
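Material: AH1F fibroblasts assembling fluorescent fibronectin matrix; amount: 10000 AH1F cells/well; medium: DMEM, 2% serum; reagent: Alexa488-fibronectin, 24 nM final in well; dosing: single compound dose, delivered by pin transfer; incubation: 1 h adhesion, overnight exposure; detection: fluorescence after three HBSS washes, excitation 485 nm, emission 525 nm; measure: fibronectin deposition inhibition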
FGF22 binding: binders of recombinant human FGF22 by thermal shift; SYPRO orange fluorescence; percent of sucrose octasulfate shift, DMSO zero; activity (Tm shift, normalised), % at 9.99 µM; 1.5% of 340,000 active;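 active = mean Tm shift, scaled 0 neutral to 100 positive control, at about 1.3% or above, every replicate too, limit read from the data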
Target sequence (Q9HCT0 whole entry, looked up): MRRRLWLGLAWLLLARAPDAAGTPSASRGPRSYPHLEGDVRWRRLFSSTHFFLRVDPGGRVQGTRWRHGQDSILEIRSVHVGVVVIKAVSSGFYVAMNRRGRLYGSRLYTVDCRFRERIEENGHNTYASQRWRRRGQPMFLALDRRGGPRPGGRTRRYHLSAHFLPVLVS
SIRT5 inh: sirtuin-5 (human) deacylase inhibition | Purified SirT5, succinyl-peptide AMC, trypsin-coupled fluorescence | Q9NXA8 | inhibition, % at 15 µM | AID 652115 | 1.1% of 330,000 active; in the data active = inhibition above about 15%
Target sequence (Q9NXA8 whole entry, looked up): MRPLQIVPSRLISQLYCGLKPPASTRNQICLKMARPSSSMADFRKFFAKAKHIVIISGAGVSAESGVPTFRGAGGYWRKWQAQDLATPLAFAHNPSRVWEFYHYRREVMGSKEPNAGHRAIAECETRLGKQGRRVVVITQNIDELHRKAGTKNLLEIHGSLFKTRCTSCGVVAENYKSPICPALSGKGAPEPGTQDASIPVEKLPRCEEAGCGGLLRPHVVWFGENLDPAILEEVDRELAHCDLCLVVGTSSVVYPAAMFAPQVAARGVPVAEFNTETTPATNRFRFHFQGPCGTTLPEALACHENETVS
ERAP1 inh: blocks human ERAP1 aminopeptidase activity. 0.15% of 340,000 active. inhibition, % at 10.7 µM. recombinant ERAP1, Leu-AMC fluorescence, 60 min. Q9NZ08. AID 652197;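 active = mean replicate inhibition of at least 30%, or all replicates individually reaching that 30% level; inactive = mean below 30% and not every replicate reaching it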
PGC1a acetyl inh: modulators of PGC1a acetylation. U2OS PGC1a acetylation, AlphaScreen anti-acetyl-lysine; with virally co-expressed GCN5 acetyltransferase. inhibition, % at 15.6 µM. 0.17% of 350,000 active. AID 651687;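 active = every replicate shows inhibition of at least 40%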
Hits are given with their value; - = inactive; . = no result given; + = active, no number.

SMILES	FN deposit inh	FGF22 binding	SIRT5 inh	ERAP1 inh	PGC1a acetyl inh
O=C(COC(=O)c1cc(=O)[nH]c2ccccc12)NC1CCCC1	-	-	25.2	-	-
O=C(COC(=O)c1nc(Cl)ccc1Cl)c1ccc(Cl)s1	-	44	-	-	.
CC(C)C[C@H]1CNC(=O)C(=O)N1C[C@@H]1CCCN1C[C@H](CC(C)C)N1C[C@H](Cc2ccc(O)cc2)N(CCc2ccccc2)C(=O)C1=O	+	-	-	-	.
CN(C)CC(=O)N[C@H]1CC[C@H](CCn2cc(C3CCCC3)nn2)O[C@@H]1CO	-	-	-	-	-
O=S(=O)(CCc1ccncc1)c1ccc(Cl)cc1	-	-	27	-	.
COc1ccc(NC(=O)Nc2ccc3c(c2)C(=O)N([C@H](C)CO)C[C@@H](C)[C@@H](CN(C)Cc2ccccc2)OCCCC[C@H](C)O3)cc1	-	-	21	-	-
CN=C(Nc1ccc(C(=O)OC)s1)c1ccccc1	-	-	32	-	.
CC(C)C[C@H]1CNC(=O)C(=O)N1C[C@@H]1CCCN1C[C@H](CC(C)C)N1C[C@H](Cc2ccccc2)N(CCc2ccccc2)C(=O)C1=O	-	-	-	.	.
O=C(OCC1OC(n2ccc(=O)[nH]c2=O)C(Cl)C1O)c1ccccc1 (stereo not given)	-	-	-	-	-
CCC(=O)N1[C@@H]2c3ccc(/C=C/c4ccccc4)c(=O)n3C[C@H]1[C@H](CO)[C@H]2C(=O)N(C)C	.	-	-	38	.
COc1cccc(C2CC(c3ccc(Br)cc3)=NN2C(=O)c2ccncc2)c1OC (stereo not given)	.	-	112.2	-	-
COc1cccc(-n2nnc3c(=O)n(CC(=O)NCC4CCCO4)cnc32)c1 (stereo not given)	-	-	16	-	.
CC(=O)c1cccc(N2C(=O)Nc3ccccc3N2O)c1	-	43	-	-	.
CC(C)NC(=O)Nc1ccc2c(c1)C(=O)N([C@@H](C)CO)C[C@@H](C)[C@@H](CN(C)S(=O)(=O)c1cccs1)OCCCC[C@@H](C)O2	-	-	-	-	-
CC(=O)c1cccc(CN2CCN(CC(C)C)C(CCO)C2)c1 (stereo not given)	-	.	.	.	.
C[C@H](CO)N1C[C@H](C)[C@@H](CN(C)Cc2ccc(C(=O)O)cc2)Oc2ccc(NS(=O)(=O)c3ccc(Cl)cc3)cc2C1=O	-	-	24	-	-
CCC(C)NC(=O)C(=O)NC1CCCC1 (stereo not given)	-	44.1	-	-	-
Cn1cc(CCNC(=O)CCc2nnc(CCCCc3ccccc3)o2)cn1	-	-	-	-	.
C[C@@H]1CCCCO[C@H](CN(C)C(=O)Nc2cccc3ccccc23)[C@@H](C)CN([C@H](C)CO)C(=O)c2cc(NC(=O)Nc3cccc4ccccc34)ccc2O1	-	1.6	-	-	-
Cc1cc(C(=O)NN=C2CCCC2)c2ccccc2n1	-	-	-	-	.
O=C(CC(C(=O)O)c1c[nH]c2ccccc12)c1ccccc1 (stereo not given)	-	-	17	-	81
O=C(NC1=NCCS1)c1cc(-c2ccc(-c3ccccc3)cc2)nc2ccccc12	-	43	-	-	.
O=C(Nc1cccc(-c2cn3ccccc3n2)c1)c1cc2ccccc2oc1=O	.	-	19	-	.
O=C(c1ccc(S(=O)(=O)Nc2ccc(F)cc2)cc1)N1CCN(c2ccccn2)CC1	-	42.9	-	-	-
O=C(Nc1ccc(F)cc1)N[C@H]1CC[C@H](CC(=O)N2CCOCC2)O[C@H]1CO	-	-	-	-	-
SMILES	FN deposit inh	FGF22 binding	SIRT5 inh	ERAP1 inh	PGC1a acetyl inh
CCOC(=O)c1sc(=NC(=O)c2ccc(C)c(C)c2)n(C)c1C	-	43	-	-	-
O=C(NC(=S)Nc1ccc(S(=O)(=O)Nc2ccccc2)cc1)C1CC1	-	43	-	-	-
COc1ccc(NC(=O)Nc2cccc3c2O[C@H](CN(C)C(=O)NC(C)C)[C@H](C)CN([C@@H](C)CO)C3=O)cc1	-	-	-	-	-
C[C@@H]1CN([C@@H](C)CO)C(=O)c2cc(NC(=O)Cn3cnnn3)ccc2O[C@@H]1CN(C)C	.	-	-	-	-
CCCC#Cc1ccc2c(c1)O[C@H](CN(C)CC1CCOCC1)[C@H](C)CN([C@H](C)CO)S2(=O)=O	.	-	-	-	-
CCn1ncc(/C=C/C(=O)Nc2c(C)nn(CC)c2C)c1C	-	.	.	.	-
Cc1cccc(NC(=O)Cn2nnc(-c3cccs3)n2)c1C	.	.	24.7	-	.
N=c1c(C(=O)NCCc2ccccc2)cc2c(=O)n3ccccc3nc2n1CCCN1CCOCC1	-	-	-	-	-
COc1ccc(NC(=O)Nc2ccc3c(c2)C(=O)N([C@@H](C)CO)C[C@H](C)[C@@H](CN(C)Cc2ccccc2)OCCCC[C@H](C)O3)cc1	-	-	20	-	-
CN1CCN(C(c2ccccc2)c2nnnn2Cc2ccccc2)CC1 (stereo not given)	.	.	.	.	-
CCc1ccc(NC(=O)CO/N=C(\C)c2cc3ccccc3o2)cc1	-	43.8	-	-	-
CO[C@H]1CN(C)C(=O)c2ccc(NS(C)(=O)=O)cc2OC[C@@H](C)NC[C@H]1C	-	-	-	-	-
CC(=O)N(C)C[C@H]1Oc2ncc(-c3cncnc3)cc2C(=O)N([C@@H](C)CO)C[C@@H]1C	.	-	-	-	-
CCNC(=O)C1(C)CCN(Cc2ccc(C(F)(F)F)cc2)C1 (stereo not given)	-	-	-	-	-
O=S(=O)(c1ccccc1)c1nc(-c2ccco2)oc1Nc1ccccc1	-	-	-	-	.
O=C(O)c1ccc(N/N=C/C=C/c2ccc([N+](=O)[O-])o2)cc1	-	-	15.2	-	.
C[C@H](CO)N1C[C@H](C)[C@@H](CN(C)Cc2ccc(C(F)(F)F)cc2)Oc2ccc(NC(=O)Cc3ccccc3)cc2CC1=O	-	-	16	-	-
CCC(=O)N(C)C[C@H]1Oc2cc(C#CC(C)C)ccc2S(=O)(=O)N([C@H](C)CO)C[C@@H]1C	.	-	-	-	-
O=S1(=O)Cc2cc3ccccc3cc2C1	-	43	-	-	.
CCNC(=O)C[C@H]1CC[C@H](NC(=O)C2CC2)[C@@H](CO)O1	-	-	-	-	-
C[C@H](CO)N1C[C@H](C)[C@H](CN(C)C(=O)NC2CCCCC2)OCCCC[C@H](C)Oc2ccc(NS(C)(=O)=O)cc2C1=O	-	-	.	.	-
Cc1nnc(SCC(=O)N2CCCC(C(=O)c3ccc(Cl)cc3)C2)o1 (stereo not given)	-	43	-	-	-
